Inconclusive results are not listed. Calls of active or inactive are those of the source.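 Rule for the calls: active = cytotoxic compounds whose fitted half-effect concentration is at most twice the top tested dose in every test run; inconclusive = test runs disagree, or a flat moderate drop, or a poor fit; inactive = inactive in every run, including wrong-direction effects.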
Test system: ldlA[mSR-BI] CHO cells viability, CellTiter-Glo ATP, 24 h
Assay: ldlA[mSR-BI] cell viability loss – CellTiter-Glo ATP, 24 h, dry powder, set 4, cytotoxicity control for HDL uptake inhibitor project, dose response (AID 588842)
Conditions: not given
Method in brief: (§1)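 Test system: ldlA[mSR-BI] cells / Buffer or medium: Ham's F12 medium with 10% FCS and PSG / Timing: 24 h compound exposure at 37 °C, then 10 min CellTiter-Glo incubation / Detection: luciferase luminescence reporting cellular ATP, CellTiter-Glo reagent / Measure: IC50 from compound dose-response curves of cell viability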

| SMILES | AC50 |
| --- | --- |
| CC(C)NC(=O)Nc1cccc2c1O[C@H](CN(C)Cc1ccc(Cl)c(Cl)c1)[C@@H](C)CN([C@@H](C)CO)C2=O | 58 µM |
| CCCCCCC1CCC/C1=N\NC(N)=S (configuration not stated) | 3.86 µM |
| C[C@@H]1CN([C@H](C)CO)C(=O)c2cc(NC(=O)Cc3cn(C)c4ccccc34)ccc2O[C@H]1CN(C)S(=O)(=O)c1ccc(F)cc1 | 47.7 µM |
| CCC(=O)N1CCc2cc(-c3csc(NC(=O)c4ccccc4)n3)ccc21 | 67.8 µM |
| COc1c(NC(=O)C(=O)c2ccc(OCCN3CCOCC3)c3ccccc23)cc(C(C)(C)C)cc1NS(C)(=O)=O | 15.5 µM |
| CCOc1ccccc1/C=C/c1onc(C)c1S(=O)(=O)N1CCC(C(=O)NC(C)(C)C)CC1 | 30.1 µM |
| C[C@H]1CN([C@@H](C)CO)C(=O)c2cccc(NC(=O)Nc3ccccc3)c2O[C@@H]1CN(C)Cc1ccc(Cl)c(Cl)c1 | 29.8 µM |
| CCC(=O)N1CCc2cc(-c3csc(NC(=O)c4ccc(F)cc4)n3)ccc21 | 48.2 µM |

Test system: not listed separately
Assay: as above
Conditions: ldlA[mSR-BI] CHO cells viability, CellTiter-Glo ATP, 24 h; at 35 µM (top of the series)
Method in brief: as §1

| SMILES | activity change, negative = cytotoxicity |
| --- | --- |
| CCC(=O)N1CCc2cc(-c3csc(NC(=O)c4cccnc4)n3)ccc21 | -3.5% (inactive) |
| C[C@@H]1CN([C@H](C)CO)C(=O)c2cc(NC(=O)Cc3cn(C)c4ccccc34)ccc2O[C@H]1CN(C)S(=O)(=O)c1ccc(Cl)cc1 | -19% (inactive) |
| CCC(=O)N1CCc2cc(-c3csc(NC(=O)c4ccc(Cl)cc4)n3)ccc21 | -5.95% (inactive) |
| CCC(=O)N1CCc2cc(-c3csc(NC(=O)c4ccco4)n3)ccc21 | -17.6% (inactive) |
| O=C(Nc1nc(-c2ccc3c(c2)CCN3S(=O)(=O)c2ccccc2)cs1)c1ccco1 | -30.8% (inactive) |
| CC(C(=O)NC1CCCC1)N(C(=O)Cn1nnc(-c2ccc3c(c2)OCO3)n1)C1CCCCC1 (configuration not stated) | -16.1% (inactive) |
| CCC(=O)N1CCc2cc(-c3csc(NC(=O)c4cnco4)n3)ccc21 | -1.99% (inactive) |
| CCC(=O)N1CCc2cc(-c3csc(NC(=O)c4ccncc4)n3)ccc21 | -2.04% (inactive) |
| CCC(=O)N1CCc2cc(-c3csc(N)n3)ccc21 | -18.4% (inactive) |
| CCC(=O)N1CCc2cc(-c3csc(NC(=O)c4ccoc4)n3)ccc21 | -8.58% (inactive) |
| COc1ccc(-c2nnn(CC(=O)N(C3CCCCC3)C(C)C(=O)NC3CCCC3)n2)cc1OC (configuration not stated) | -11.1% (inactive) |
| CC(C(=O)NC1CCCC1)N(C(=O)Cc1ccccc1)C1CCCCC1 (configuration not stated) | -1.74% (inactive) |
| CCC(=O)N1CCc2cc(-c3csc(NC(=O)c4ccc(OC)cc4)n3)ccc21 | -11.6% (inactive) |

Same assay, conditions: ldlA[mSR-BI] CHO cells viability, CellTiter-Glo ATP, 24 h; at 68 µM (top of the series)

| SMILES | activity change, negative = cytotoxicity |
| --- | --- |
| CCOc1ccc(NC(=O)CN2CCN(CC(=O)Nc3cc(OC)cc(OC)c3)CC2)cc1 | -20% (inactive) |
